Sampled rows, rich in hits. Any-hit rate of the full collection: about 4.8%.
NALP3 yeast inh = inhibitors of NALP3 inflammasome in yeast; Yeast reconstituted NLRP3/ASC/caspase-1, beta-gal luminescence, 24 h; inhibition, % at 10 µM; 330,000 compounds, 0.39% hits;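 active = inhibition of 50% or more; inactive = inhibition below 50%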;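 also: plate controls were induced DMSO wells for no effect and uninduced yeast grown without galactose for full effect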
ALR inh = human ALR oxidase inhibition via reduced H2O2; P55789; purified ALR, DTT oxidation, H2O2 HRP-luminol luminescence; inhibition, % (test concentration not listed); 290,000 compounds, 3.8% hits; AID 485317;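 active = mean replicate inhibition above about 79%, with every replicate also reaching it, limit read from the data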
Target sequence (P55789 whole entry, looked up): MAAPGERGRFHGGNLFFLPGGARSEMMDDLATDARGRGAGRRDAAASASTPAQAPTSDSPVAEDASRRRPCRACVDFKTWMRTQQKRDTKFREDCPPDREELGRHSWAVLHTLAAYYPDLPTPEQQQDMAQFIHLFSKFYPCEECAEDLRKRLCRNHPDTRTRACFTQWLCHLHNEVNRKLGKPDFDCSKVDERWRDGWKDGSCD
NALP1 inh = inhibitors of NALP1 inflammasome in yeast; S. cerevisiae NALP1/ASC/caspase-1 growth, X-gal OD620, 72 h; inhibition, % at 10 µM; 280,000 compounds, 0.61% hits; AID 2071; in the data active = inhibition mostly above about 24%, no sharp cut-off; inactive = mostly below about 32%
UCH37 inh = human UCH37 deubiquitinating enzyme inhibition | Q9Y5K5 | purified proteasome/UCH37, Ub-AMC cleavage fluorescence | inhibition, % (concentration not given with the values) | 330,000 compounds, 0.33% hits | AID 588478;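 active = mean inhibition over replicate wells above about 20%, limit read from the data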;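 also: 0% = compound-free wells with enzyme and 100% = wells lacking proteasome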
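Material: Human UCH37 enzyme supplied as purified proteasome complex | Schedule: 30 min preincubation with enzyme, 25 min cleavage at room temperature | Detection: AMC fluorescence 355/460 nm | Measure: % inhibition of Ub-AMC cleavage fluorescence | Controls: Wells without proteasome as full block, compound-free enzyme plus substrate as uninhibited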
ATG4B inh = ATG4B (human) cysteine protease inhibition; 340,000 compounds, 0.51% hits; ATG4B cleavage of LC3-PLA2, NBD-HPC fluorescence, 1 h; inhibition, % at 8.33 µM; Q9Y4P1; AID 504462; in the data active = inhibition above about 40%
Target sequence (Q9Y4P1 whole entry, looked up): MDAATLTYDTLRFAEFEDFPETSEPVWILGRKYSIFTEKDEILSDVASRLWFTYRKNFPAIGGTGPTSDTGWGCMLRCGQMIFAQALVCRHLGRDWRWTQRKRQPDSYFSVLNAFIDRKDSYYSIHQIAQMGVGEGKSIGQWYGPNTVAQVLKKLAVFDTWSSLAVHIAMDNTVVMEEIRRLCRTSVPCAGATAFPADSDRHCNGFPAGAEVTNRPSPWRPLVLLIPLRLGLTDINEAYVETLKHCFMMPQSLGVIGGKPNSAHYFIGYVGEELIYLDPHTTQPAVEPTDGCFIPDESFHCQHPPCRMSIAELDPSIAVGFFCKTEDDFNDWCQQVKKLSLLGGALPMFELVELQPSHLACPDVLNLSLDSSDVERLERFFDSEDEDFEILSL
Calb FLC = affects C. albicans growth with fluconazole. C. albicans CaCi-2 + fluconazole, Alamar Blue growth, 48 h. growth inhibition, % (no concentration beside the values). 300,000 compounds, 0.57% hits;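 active = growth inhibition above about 58% in most replicates, limit read from the data, passing the limit was not always enough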;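 also: all wells also contain fluconazole at 8 µg/ml as a sub-toxic cotreatment; 0% = median of DMSO wells and 100% = median of geldanamycin control wells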
The depositor's hits bear a star.

What do the screens show for `COc1ccc(/C=C/C(=O)Oc2cccc(C=NNC(=O)COc3c(C)cccc3C)c2)cc1`?
UCH37 inh: -2

How did Cc1ccc(C(=O)NNC(=O)C2CC2)cc1Br do in these assays?
NALP3 yeast inh: -4; ALR inh: 88*; NALP1 inh: 9; UCH37 inh: 0; ATG4B inh: 5; Calb FLC: 2

What do the screens show for `O=C(C[n+]1ccc(C=NO)cc1)N1CCCCC1`?
UCH37 inh: 7

What do the screens show for `O=C1CC(c2ccc(O)c(O)c2)Oc2c1ccc(O)c2O` (configuration not stated)?
NALP3 yeast inh: 10; ALR inh: 98*; NALP1 inh: -5; UCH37 inh: 5; ATG4B inh: -8

Results for O=c1[nH]c(=O)c2nnc(N/N=C\c3ccc(O)cc3)nc2[nH]1 ?
NALP3 yeast inh: 13; ALR inh: 99*; NALP1 inh: 0; ATG4B inh: -1

What do the screens show for `Cc1ccccc1NC(=O)CCC(=O)NN=Cc1c[nH]c2ccccc12`?
UCH37 inh: 2

Results for COc1cc(C=Nn2c(-c3cc(C)[nH]n3)n[nH]c2=S)cc(OC)c1O ?
UCH37 inh: 6

What do the screens show for `CC(=N/N=C1/NC(=O)C(CC(=O)Nc2ccc(C)c(Cl)c2)S1)C(C)(C)C` (configuration not stated)?
UCH37 inh: 2

How did O=C(O)CSc1cccc[n+]1[O-] do in these assays?
NALP3 yeast inh: 3; ALR inh: 1; UCH37 inh: 1; ATG4B inh: -3; Calb FLC: -12

Results for COc1ccc(NC2CCCN(C(=O)c3ccc(C)nc3)C2)cc1 (configuration not stated) ?
NALP3 yeast inh: 16; ALR inh: 99*; NALP1 inh: -8; UCH37 inh: 3; ATG4B inh: -7; Calb FLC: -4

What do the screens show for `Cc1cc(C(=O)NC2CCCc3c2cnn3-c2ccc(C)c(C)c2)no1` (configuration not stated)?
NALP3 yeast inh: 18; ALR inh: 89*; NALP1 inh: 13; UCH37 inh: 1; ATG4B inh: 4; Calb FLC: -17

How did CCOC(=O)C1(N(CC)CC)Sc2cc(C)ccc2NC1=O (configuration not stated) do in these assays?
NALP3 yeast inh: 26; ALR inh: 2; NALP1 inh: 10; UCH37 inh: 2; ATG4B inh: 12; Calb FLC: 21

What do the screens show for `Cc1ccc(S(=O)(=O)Nc2ccc(Br)cc2C=Nn2cnnc2)cc1`?
UCH37 inh: 3

Results for COc1cc(C(C)=NNC(=O)c2ccc(CSc3nncn3C)cc2)cc(OC)c1OC ?
UCH37 inh: -3

How did O=C(CSc1nc2ccccc2s1)N1CCCCC1 do in these assays?
NALP3 yeast inh: 33; ALR inh: 99*; NALP1 inh: 13; UCH37 inh: 2; ATG4B inh: -13; Calb FLC: -8

How did CC(=O)C1=C(c2ccccc2)NC(=S)NC1c1ccc(O)c(O)c1 (configuration not stated) do in these assays?
NALP3 yeast inh: 18; ALR inh: 99*; NALP1 inh: -7; UCH37 inh: 2; ATG4B inh: 12; Calb FLC: -30

How did O=C(c1cc(F)ccc1F)C1CCCN(C(=O)CCCN2CCCCC2=O)C1 (configuration not stated) do in these assays?
NALP3 yeast inh: 4; ALR inh: 3; NALP1 inh: 15; UCH37 inh: 4; ATG4B inh: -9; Calb FLC: 1

How did CCOc1cc(C=NNC(=O)c2cccnc2)ccc1O do in these assays?
UCH37 inh: 9

How did COc1ccc(C(=O)CSC2=C(C#N)C3(CCCCC3)C(C#N)=C(N)N2)cc1 do in these assays?
NALP3 yeast inh: -8; ALR inh: 87*; NALP1 inh: -5; UCH37 inh: 2; ATG4B inh: -4; Calb FLC: 0

What do the screens show for `O=C1CSC(=S)N1c1ccc(F)c(Cl)c1`?
NALP3 yeast inh: 34; ALR inh: -10; NALP1 inh: 23; UCH37 inh: 3; ATG4B inh: 13; Calb FLC: 6

How did O=C(O)CSc1nnc(-c2ccncc2)n1-c1ccc(Cl)cc1 do in these assays?
NALP3 yeast inh: 1; ALR inh: -18; NALP1 inh: 11; UCH37 inh: 3; ATG4B inh: 3; Calb FLC: 4

Results for Cn1cccc1/C=C1\CCc2ccccc2C1=O ?
NALP3 yeast inh: 22; NALP1 inh: 0; UCH37 inh: 3; ATG4B inh: 22; Calb FLC: 6

What do the screens show for `Cc1cccc(C(=O)N2CCCC(Nc3ccc(C)c(C)c3)C2)n1` (configuration not stated)?
NALP3 yeast inh: 17; ALR inh: 99*; NALP1 inh: 4; UCH37 inh: 4; ATG4B inh: 1; Calb FLC: 1

What do the screens show for `CCC1C/C(=C/c2ccco2)C(=O)/C(=C/c2ccco2)C1` (configuration not stated)?
ALR inh: 97*; NALP1 inh: 28

Results for O=C(CCCC(=O)Nc1cccc(Br)c1)NN=Cc1cc([N+](=O)[O-])ccc1O ?
UCH37 inh: 10

What do the screens show for `CCC(C=NNc1ccc(S(=O)(=O)N2CCCC2)cc1[N+](=O)[O-])CC`?
UCH37 inh: 6

Results for CCCC1=C(C(=O)OCC)C(c2ccc(N(C)C)cc2)n2ncnc2N1 (configuration not stated) ?
NALP3 yeast inh: 1; ALR inh: 98*; NALP1 inh: 3; UCH37 inh: 5; ATG4B inh: -2; Calb FLC: -25

How did CCC(=O)N(C)CCc1cc2c(c(OC)c1C=NNC(=O)[C@H]1C[C@@H]1c1ccccc1)OCO2 do in these assays?
UCH37 inh: 4

How did CCOC(=O)C1CCN(S(=O)(=O)c2cccc(-c3cn4cc(Cl)ccc4n3)c2)CC1 do in these assays?
NALP3 yeast inh: 19; ALR inh: 99*; NALP1 inh: 5; UCH37 inh: 0; ATG4B inh: -8; Calb FLC: -18

How did COc1cc(/C=N/n2c(SC)nnc(C(C)(C)C)c2=O)ccc1O do in these assays?
NALP3 yeast inh: 10; ALR inh: 62; NALP1 inh: 8; ATG4B inh: -15; Calb FLC: -6

Results for CCC(C)Nc1nc(-c2ccc3c(c2)NC(=O)CO3)cs1 (configuration not stated) ?
NALP3 yeast inh: 24; ALR inh: 98*; NALP1 inh: -13; UCH37 inh: -2; ATG4B inh: -5; Calb FLC: 2

What do the screens show for `COc1ccc(N2CCN(C(=O)CCN3C(=S)NC(C)(C)CC3C)CC2)cc1` (configuration not stated)?
NALP3 yeast inh: 16; ALR inh: 88*; NALP1 inh: -14; UCH37 inh: -2; ATG4B inh: -5; Calb FLC: -1

How did COc1ccc(C=NNC(=O)CN2CCS(=O)(=O)CC2)cc1 do in these assays?
UCH37 inh: 6

Screens from PubChem BioAssay.
